TPT1 inhibitor = Candida albicans TPT1 enzyme inhibitors, primary screen, biochemical, fluorescence polarization; inhibition, % at 5 µM; recombinant caTPT1, FP RNA substrate dephosphorylation; 0.81% of 300,000 active; tRNA 2'-phosphotransferase TPT1 (Candida albicans SC5314);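 active = inhibition above the mean of all tested compounds plus 3 SD, set per screening campaign, cut at about 24% in these data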;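 also: plate controls were DMSO alone for no effect and ferristatin control at 100 nM for full effect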
CSN deneddyl inh = inhibitors of CSN-mediated cullin deneddylation, primary screen, biochemical, fluorescence polarization, uHTS; Purified CSN, SCF-Nedd8-OG deneddylation; inhibition, % at 12.5 µM; 0.38% of 360,000 active; AID 651999, 2013;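 active = pattern-corrected inhibition above about 35%, with an unprinted fluorescence ratio check between 0.5 and 1.5, limit read from the data, passing the limit was not always enough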;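 also: 0% = enzyme with substrate and 100% = substrate without enzyme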
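assay system = purified human Csn5 enzyme expressed in HEK293T cells | amount = 0.24 nM enzyme | buffer or medium = Tris/NaCl/DTT buffer, pH 7.5 | reagent = 10 nM SCFSkp2-Nedd8OG | compound = one concentration, 12.5 µM, 0.25% DMSO | times = 90 min reaction at room temperature | signal = FP | read-out basis = % inhibition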
Rpn11 block = Rpn11 (PSMD14) deubiquitinase inhibitors, primary screen, biochemical, fluorescence polarization, uHTS. human 26S proteasome, Ub4-pepOG fluorescence polarization; 20S core pre-blocked with epoxomicin. inhibition, % at 20 µM. 0.59% of 360,000 active;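 active = inhibition at 20 µM, scaled to each plate's controls, above about 33%, limit read from the data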
HNF4A DNA FP = change in binding of human HNF4A to DNA, primary screen, biochemical, fluorescence polarization, FITC-DNA; Hepatocyte nuclear factor 4-alpha (Homo sapiens), P41235; 1 h; activity change, % at 10 µM; 0.3% of 360,000 active; AID 1224865, 2016; in the data active = activity change above about 30%, passing the limit was not always enough
TPT1 inh confirm = Candida albicans TPT1 inhibitors, confirmation, biochemical, fluorescence polarization, triplicate; shares compounds with TPT1 inhibitor; recombinant caTPT1, RNase T1 coupled; inhibition, % at 5 µM; 74% of 2,400 active; AID 2149, 2009;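 active = inhibition above the primary screen limit, the mean inhibition of all tested compounds plus 3 SD, cut at about 25% in these data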
RNase T1 inh = RNase T1 inhibitors, counter-screen for TPT1 inhibitor project, biochemical, fluorescence polarization. RNase T1 cleavage, 1536-well. 83% of 2,400 active. inhibition, % at 5 µM. AID 2153, 2009. shares compounds with TPT1 inhibitor;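 active = inhibition above the solvent-only control well mean plus 3 SD, limit set per screening run, cut at about 23% in these data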;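 also: plate controls were DMSO wells with enzyme for no effect and wells without RNase T1 for full effect; inhibitors block cleavage so intact labeled substrate keeps polarization high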
Rpn11 confirm = Rpn11 (PSMD14) deubiquitinase inhibitors, confirmation, biochemical, fluorescence polarization, single concentration; 29% of 1,900 active; inhibition, % at 20 µM; purified human 26S proteasome, Ub4-pepOG fluorescence polarization; proteasome pretreated with epoxomicin; shares compounds with Rpn11 block
MMP-2 counter-1 = MMP-2 enzyme inhibition, confirmation, counter-screen for RPN11 inhibitor project, biochemical, fluorescence, single concentration | shares compounds with Rpn11 block | recombinant MMP-2, FRET peptide cleavage fluorescence | inhibition, % at 20 µM | 4% of 1,900 active;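 also: human MMP-2 activated beforehand with APMA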
Thrombin FP = bovine thrombin protease inhibition, confirmation, counter-screen for Rpn11 inhibitor project, biochemical, fluorescence polarization, single concentration | bovine thrombin cleavage of Ub4-pepOG | inhibition, % at 20 µM | shares compounds with Rpn11 block | 13% of 1,900 active;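 active = mean inhibition at least 40% at 20 µM, or signal 3 deviations below plate average, so some actives read negative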;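 also: plate controls were thrombin with DMSO for no effect and buffer wells lacking thrombin for full effect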
Target sequence (P00735 whole entry, looked up): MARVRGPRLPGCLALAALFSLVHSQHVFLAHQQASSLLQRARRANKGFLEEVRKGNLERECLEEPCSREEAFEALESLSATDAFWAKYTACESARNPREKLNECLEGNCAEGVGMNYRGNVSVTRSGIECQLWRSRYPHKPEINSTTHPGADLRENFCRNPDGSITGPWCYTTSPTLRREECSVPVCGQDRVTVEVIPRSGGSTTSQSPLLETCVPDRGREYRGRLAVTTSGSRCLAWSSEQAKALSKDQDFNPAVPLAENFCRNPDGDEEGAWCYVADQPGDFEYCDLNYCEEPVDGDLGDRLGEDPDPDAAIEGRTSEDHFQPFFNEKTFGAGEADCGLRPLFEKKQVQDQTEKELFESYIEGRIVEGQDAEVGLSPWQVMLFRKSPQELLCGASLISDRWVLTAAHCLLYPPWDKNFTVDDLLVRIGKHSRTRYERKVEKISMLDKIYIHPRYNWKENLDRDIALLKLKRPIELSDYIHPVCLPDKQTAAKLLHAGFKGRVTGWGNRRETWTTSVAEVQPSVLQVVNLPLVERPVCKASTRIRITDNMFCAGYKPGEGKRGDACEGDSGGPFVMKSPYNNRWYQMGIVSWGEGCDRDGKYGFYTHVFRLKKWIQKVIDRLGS
CSN deneddyl val = Csn5 deneddylation inhibitors, confirmation, biochemical, fluorescence polarization, single concentration, SCF-Nedd8OG substrate | shares compounds with CSN deneddyl inh | Csn5 deneddylation of SCF-Nedd8OG, 90 min | inhibition, % at 16.6 µM | 62% of 540 active | AID 720654, 2013; in the data active = inhibition above about 50%;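 also: 0% = DMSO with enzyme and 100% = no enzyme wells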
MMP-2 counter-2 = MMP-2 protease inhibition counter-screen, confirmation, counter-screen for CSN deneddylation inhibitor project, biochemical, fluorescence, single concentration; AID 720655, 2013; 33% of 540 active; recombinant MMP-2, FRET substrate fluorescence, 60 min; inhibition, % at 16.6 µM; shares compounds with CSN deneddyl inh;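 active = corrected plate-normalized z-score of 5 or more, or -5 or less, or inhibition of 15% or more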;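 also: plate controls were DMSO wells with enzyme for no effect and buffer wells lacking MMP-2 for full effect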
Thrombin cntr = thrombin (bovine) inhibition, counter-screen for CSN hits; bovine thrombin cleavage of Ub4-pepOG, fluorescence polarization; 49% of 540 active; inhibition, % at 16.6 µM; AID 720656; shares compounds with CSN deneddyl inh;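 active = inhibition at or above a set limit, with a fluorescence interference ratio between 0.5 and a set maximum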
The depositor's hits bear a star; . = no result shown; + = active, no number. Rows were chosen to be rich in hits. Some 1.5% of all compounds tested hit in one or more screens of this group. Rule as the data show it, unless noted: active = inhibition above about 40%; inactive = the rest.

SMILES	TPT1 inhibitor	CSN deneddyl inh	Rpn11 block	HNF4A DNA FP	TPT1 inh confirm	RNase T1 inh	CSN deneddyl val	MMP-2 counter-2	Thrombin cntr	others
Cc1cc2oc3ccc(NCCCn4ccnc4)cc3c(=O)c2cc1C	55*	48*	.	73*	64*	73*	137*	61*	30*
COC(=O)/C=C1\SC(=Nc2ccc(Cl)c(Cl)c2)NC1=O	-4	1	5	0	.	.	.	.	.
O=C1/C(=C\c2cccc(O)c2O)SC(=S)N1Cc1ccccc1	5	1	7	2	.	.	.	.	.
CN(C)c1ccc(/C=C/C(=O)c2cccnc2)cc1	93*	49*	.	3	100*	100*	52*	-43*	45*
Cc1cc(/C=C2/SC(=S)N(c3cccc(Cl)c3)C2=O)c(C)n1-c1cccnc1	114*	47*	35	43*	88*	99*	128*	-1	8
O=C(Nc1nc2ccc(F)cc2s1)c1cccc(S(=O)(=O)N2CCc3ccccc32)c1	-3	-2	6	2	.	.	.	.	.
Cc1cc(/C=C2\SC(=S)NC2=O)c(C)n1-c1cccc(O)c1	90*	66*	.	97*	85*	98*	37	19*	66*
CCCN1CCc2c(sc(NC(=O)c3ccc(S(=O)(=O)N(C)c4ccccc4)cc3)c2C(=O)NC)C1	104*	42*	.	67*	110*	118*	179*	-1	12
COc1ccc(S(=O)(=O)N2CCOC2CNC(=O)C(=O)NCc2ccccn2)cc1OC (centres undefined)	.	4	-1	1	.	.	.	.	.
Nc1nc(-c2ccccc2)c(CC(=O)O)s1	.	24	-1	7	.	.	.	.	.
CCOC(=O)N1C2=NC(C(=O)OC)=C(C(=O)OC)[C@@H]3N(Cc4ccccc4)c4ccccc4[C@]23C[C@H]1C(=O)OC	1	.	.	.	.	.	.	.	.
CCOC(=O)C1=C(C)N=c2s/c(=C/c3ccc(OCC(=O)O)c(OC)c3)c(=O)n2C1c1ccc(Cl)cc1 (centres undefined)	42*	40*	53*	17	60*	72*	85*	3	14	Rpn11 confirm=93*;MMP-2 counter-1=-10;Thrombin FP=-7
CN(C)C(=S)Oc1ccccc1-c1ccccc1OC(=S)N(C)C	-3	-3	0	2	.	.	.	.	.
Cc1cc(/C=C2\SC(=S)N(C)C2=O)c(C)n1-c1ccc(O)cc1	120*	51*	.	79*	129*	129*	181*	5	62*
COc1cc(/C=C2/CC/C(=C/c3ccc(O)c(OC)c3)C2=O)ccc1O	113*	47*	.	48*	117*	119*	62*	-17	72*
COc1cc(/C=C2/SC(=S)N(Cc3ccccc3)C2=O)ccc1O	24*	57*	.	69*	37*	46*	58*	-7	52
COC(=O)CN1C(=S)N(c2ccc(OC)cc2)C(=O)/C1=C/c1ccc(N2CCOCC2)cc1	151*	36*	.	61*	116*	123*	175*	-22	14
O=C1NC(=Nc2ccccc2)S/C1=C\C=C\c1ccco1	24*	74*	58*	13	23	34*	80*	10	14	Rpn11 confirm=18;MMP-2 counter-1=52*;Thrombin FP=31
CCCSc1ccc([C@@H]2[C@@H]3C(=O)N(C)C(=O)[C@@H]3[C@]3(C(=O)OC)CCCN23)cc1OC	1	-2	8	-1	.	.	.	.	.
CN1OC[C@@H]2CN[C@H](c3cccc(-c4ccc(C#N)cc4)c3)C[C@@H]21	.	1	7	8	.	.	.	.	.
CCOC(=O)C1(Cc2cccc(OC)c2)CCCN(C(=O)c2cc(C)oc2C)C1 (centres undefined)	0	-1	4	4	.	.	.	.	.
O=S(=O)(Nc1cc2nc3ccccc3nc2n1Cc1ccccc1)c1ccc(Cl)cc1	44*	70*	-2	-6	39*	51*	77*	-7	3
COc1ccc(N(CC(=O)NCc2ccccc2OC)S(=O)(=O)c2ccccc2[N+](=O)[O-])c(OC)c1	3	-5	-2	-1	.	.	.	.	.
CN1CCN(/N=C/c2ccc(-c3ccc([N+](=O)[O-])cc3Cl)o2)CC1	30*	21	60*	15	35*	49*	.	.	.	Rpn11 confirm=14;MMP-2 counter-1=-30;Thrombin FP=9
CN(/N=C/c1ccc(-c2ccc([N+](=O)[O-])cc2)o1)c1ccccc1	73*	50*	.	48*	74*	82*	92*	2	25*
CC(=O)Nc1ccc(C(=O)N2CCCCC2c2cc(C(=O)Nc3cccc(C#N)c3)no2)cc1 (centres undefined)	.	1	-3	6	.	.	.	.	.
COc1ccc(/C=N/N2C(=O)CSC2=S)cc1Br	38*	58*	.	61*	62*	70*	51*	5	54*
Cc1ccc2nc(/C(C#N)=C/c3ccc(O)c(O)c3)[nH]c2c1	56*	59*	.	19	77*	84*	50*	-1	62*
